These results are taken from ChEMBL document CHEMBL4020721 (Eur J Med Chem, 2017).

For one data set, the target named is Cytochrome P450 2C19 (Homo sapiens, UniProt P33261). The data set can be described thus: (§1) Reversible inhibition of CYP2C19 in human liver microsomes at 10 uM after 20 mins in presence of NADPH by LC-MS/MS analysis. In kind it is ADME. To be noted: microsomes, 20 min, 10 µM.
Data set [1] addresses T1, CYP2C9 (Homo sapiens, UniProt P11712). Nature of the data set: (§2) Time dependent irreversible inhibition of CYP2C9 in human liver microsomes at 10 uM preincubated with compound followed by NADPH addition by LC-MS/MS analysis. In kind it is ADME. The settings on record: liver microsomes. The procedure, abridged:
(§3)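 HLM (0.2 mg/ml) with 10 µM compound were preincubated 0, 5, 10 or 20 min at 37°C with 1 mM NADPH or PBS. Substrate cocktail (halved concentrations) plus NADPH was then added for 10 min. Metabolites were measured by LC-MS/MS. Kobs is the slope of relative activity versus preincubation time.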

In another data set the test system is NCI-H1993. The data set can be described thus: Growth inhibition of human NCI-H1993 cells after 72 hrs by CCK-8 assay. In kind it is functional, cell-based. The settings on record: Homo sapiens, NCI-H1993, 72 h.
In a further data set the test system is SNU-5. Nature of the data set: Growth inhibition of human SNU5 cells after 72 hrs by CCK-8 assay. The data set is classed as functional, cell-based. To be noted: Homo sapiens, SNU-5, 72 h. For orientation: Formazan colour is commonly taken as a measure of viable cells.
The nature of data set [2]: Intrinsic clearance in human liver microsomes assessed per mg protein at 1 uM preincubated for 5 mins followed by NADPH addition measured after 5 to 30 mins by LC-MS/MS analysis. In kind it is ADME, microsome. The settings on record: read-out: CLH. The procedure, abridged: (§4)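 Microsomes (0.5 mg/ml) with 1 µM compound were preincubated 5 min at 37°C in 100 mM phosphate buffer pH 7.4, then started with 1 mM NADPH. Samples were taken at 0, 5, 10 and 30 min, quenched with acetonitrile/tinidazole and run by LC-MS/MS. CLint = k / microsomal protein concentration. Midazolam was the positive control.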

Data set [3] is described as follows: Intrinsic clearance in rat liver microsomes assessed per mg protein at 1 uM preincubated for 5 mins followed by NADPH addition measured after 5 to 30 mins by LC-MS/MS analysis. In kind it is ADME, microsome. To be noted: read-out: CLH. In short, it runs like this: as §4
A short description of data set [4]: (§5) Drug recovery in human liver microsomes at 1 uM measured after 30 mins by LC-MS/MS analysis. The data set is classed as ADME, microsome. To be noted: liver microsomes, read-out: Drug recovery. The procedure, abridged: (§6)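 Liver microsomes (0.5 mg/ml) were incubated with 1 µM compound at 37°C in 100 mM phosphate buffer pH 7.4 without NADPH for 30 min. Reactions were quenched with acetonitrile/tinidazole internal standard and analysed by LC-MS/MS. Recovery (%) was taken from the compound/internal standard peak area ratio.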
A general note: Liver microsomes are a subcellular fraction often used to study metabolism.

Data set [5] in a line: (§7) Drug recovery in rat liver microsomes at 1 uM measured after 30 mins by LC-MS/MS analysis. The settings on record: liver microsomes, read-out: Drug recovery. The data set is classed as ADME, microsome.
Data set [6] addresses T2, Cytochrome P450 2C9 (Homo sapiens, UniProt P11712). Nature of the data set: (§8) Reversible inhibition of CYP2C9 in human liver microsomes at 10 uM after 20 mins by in presence of NADPH LC-MS/MS analysis. To be noted: microsomes, 20 min, 10 µM. The data set is classed as ADME.
Data set [7] addresses T3, Cytochrome P450 3A4 (Homo sapiens, UniProt P08684). The data set can be described thus: (§9) Reversible inhibition of CYP3A4 in human liver microsomes at 10 uM after 20 mins in presence of NADPH by LC-MS/MS analysis. The data set is classed as ADME. To be noted: microsomes, 20 min, 10 µM.
Data set [8] concerns the target T4, Cytochrome P450 2D6 (Homo sapiens, UniProt P10635). Nature of the data set: (§10) Reversible inhibition of CYP2D6 in human liver microsomes at 10 uM after 20 mins in presence of NADPH by LC-MS/MS analysis. The data set is classed as ADME. To be noted: microsomes, 20 min, 10 µM.
Data set [9] deals with T5, CYP2C19 (Homo sapiens, UniProt P33261). The data set can be described thus: Time dependent irreversible inhibition of CYP2C19 in human liver microsomes at 10 uM preincubated with compound followed by NADPH addition by LC-MS/MS analysis. The data set is classed as ADME. The procedure, abridged: as §3
T5 sequence (P33261 whole entry): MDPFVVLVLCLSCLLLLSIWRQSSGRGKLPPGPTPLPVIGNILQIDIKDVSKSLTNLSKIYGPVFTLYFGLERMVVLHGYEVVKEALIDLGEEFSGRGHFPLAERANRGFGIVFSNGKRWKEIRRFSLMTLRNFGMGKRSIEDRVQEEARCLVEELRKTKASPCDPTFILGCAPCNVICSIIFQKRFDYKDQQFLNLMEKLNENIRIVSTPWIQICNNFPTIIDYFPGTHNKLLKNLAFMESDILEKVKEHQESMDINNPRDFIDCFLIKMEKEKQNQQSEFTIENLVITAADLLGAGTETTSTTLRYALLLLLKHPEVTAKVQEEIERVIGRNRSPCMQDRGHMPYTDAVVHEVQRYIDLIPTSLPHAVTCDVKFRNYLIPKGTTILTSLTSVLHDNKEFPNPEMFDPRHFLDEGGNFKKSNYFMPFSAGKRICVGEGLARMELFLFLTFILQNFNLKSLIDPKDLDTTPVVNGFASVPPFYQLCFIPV
Data set [10] addresses T6, CYP3A4 (Homo sapiens, UniProt P08684). Nature of the data set: (§11) Time dependent irreversible inhibition of CYP3A4 in human liver microsomes at 10 uM preincubated with compound followed by NADPH addition by LC-MS/MS analysis. The data set is classed as ADME. The settings on record: liver microsomes. The procedure, abridged:
as §3

The target of data set [11] is T7, CYP2D6 (Homo sapiens, UniProt P10635). The data set can be described thus: (§12) Time dependent irreversible inhibition of CYP2D6 in human liver microsomes at 10 uM preincubated with compound followed by NADPH addition by LC-MS/MS analysis. The data set is classed as ADME. To be noted: liver microsomes. In short, it runs like this:
as §3

The target of data set [12] is T8, CYP1A2 (Homo sapiens, UniProt P05177).
T8 sequence (P05177 whole entry): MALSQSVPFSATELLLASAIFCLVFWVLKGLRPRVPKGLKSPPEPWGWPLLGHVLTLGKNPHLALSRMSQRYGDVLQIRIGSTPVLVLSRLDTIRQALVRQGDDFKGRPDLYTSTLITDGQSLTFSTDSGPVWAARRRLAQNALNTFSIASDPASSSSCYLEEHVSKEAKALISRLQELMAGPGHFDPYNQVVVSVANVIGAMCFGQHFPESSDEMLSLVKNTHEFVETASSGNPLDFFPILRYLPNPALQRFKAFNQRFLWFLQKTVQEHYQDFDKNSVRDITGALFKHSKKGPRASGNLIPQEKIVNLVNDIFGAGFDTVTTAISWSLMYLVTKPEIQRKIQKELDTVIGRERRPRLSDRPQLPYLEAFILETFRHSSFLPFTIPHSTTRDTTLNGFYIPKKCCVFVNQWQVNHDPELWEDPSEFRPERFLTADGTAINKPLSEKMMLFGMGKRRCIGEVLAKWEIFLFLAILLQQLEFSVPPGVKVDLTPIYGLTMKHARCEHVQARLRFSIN
The data set can be described thus: (§13) Time dependent irreversible inhibition of CYP1A2 in human liver microsomes at 10 uM preincubated with compound followed by NADPH addition by LC-MS/MS analysis. In kind it is ADME. The settings on record: liver microsomes. In short, it runs like this:
as §3

The nature of data set [13]: Drug recovery in monkey liver microsomes at 1 uM measured after 30 mins by LC-MS/MS analysis.
Data set [14] is described as follows: Intrinsic clearance in monkey liver microsomes assessed per mg protein at 1 uM preincubated for 5 mins followed by NADPH addition measured after 5 to 30 mins by LC-MS/MS analysis. The settings on record: liver microsomes; read-out: CLH.
In data set [15] the test system is Liver. The data set is described as §5. The data set is classed as ADME, microsome. The settings on record: microsomes, 0.5 h, 1 µM. In short, it runs like this: as §6
Data set [16] concerns the target T5, CYP2C19. The data set is described as §1. To be noted: liver microsomes. The data set is classed as ADME.
Data set [17] has as its target T2, Cytochrome P450 2C9. Described as §2. In kind it is ADME. The settings on record: microsomes, 10 µM. The procedure, abridged:
as §3

Data set [18] deals with Liver. The description is as §7. In kind it is ADME, microsome. The settings on record: microsomes, 0.5 h, 1 µM.
In data set [19] the target is T1, CYP2C9. Described as §8. The data set is classed as ADME. To be noted: liver microsomes.
In data set [20] the target is T6, CYP3A4. The description is as §9. In kind it is ADME. To be noted: liver microsomes.
In data set [21] the target is T7, CYP2D6. The data set is described as §10. The data set is classed as ADME. The settings on record: liver microsomes.
The target of data set [22] is T8, CYP1A2. The data set can be described thus: Reversible inhibition of CYP1A2 in human liver microsomes at 10 uM after 20 mins in presence of NADPH by LC-MS/MS analysis. In kind it is ADME.
For data set [23], the target named is T3, Cytochrome P450 3A4. Described as §11. In kind it is ADME. To be noted: microsomes, 10 µM. In short, it runs like this:
as §3

The target in data set [24] is T4, Cytochrome P450 2D6. The description is as §12. The data set is classed as ADME. The settings on record: microsomes, 10 µM. The procedure, abridged: as §3
A further data set concerns the target Cytochrome P450 1A2 (Homo sapiens, UniProt P05177). Described as §13. The data set is classed as ADME. The settings on record: microsomes, 10 µM. The procedure, abridged: as §3

T2 sequence (P11712 whole entry): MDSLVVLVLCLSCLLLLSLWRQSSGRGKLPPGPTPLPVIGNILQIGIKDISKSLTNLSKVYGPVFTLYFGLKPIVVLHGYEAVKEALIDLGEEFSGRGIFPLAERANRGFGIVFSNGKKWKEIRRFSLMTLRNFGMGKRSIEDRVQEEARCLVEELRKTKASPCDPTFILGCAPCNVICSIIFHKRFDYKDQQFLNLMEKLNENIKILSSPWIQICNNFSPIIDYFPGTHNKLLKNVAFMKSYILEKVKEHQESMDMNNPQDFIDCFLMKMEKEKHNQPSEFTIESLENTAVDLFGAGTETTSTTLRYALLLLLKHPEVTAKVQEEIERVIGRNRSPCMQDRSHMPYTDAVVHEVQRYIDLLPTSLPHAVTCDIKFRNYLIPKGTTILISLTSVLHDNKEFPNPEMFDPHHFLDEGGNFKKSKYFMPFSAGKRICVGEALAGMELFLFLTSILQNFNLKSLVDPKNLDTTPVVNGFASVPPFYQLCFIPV
T1 sequence (P11712 whole entry): as above
T4 sequence (P10635 whole entry): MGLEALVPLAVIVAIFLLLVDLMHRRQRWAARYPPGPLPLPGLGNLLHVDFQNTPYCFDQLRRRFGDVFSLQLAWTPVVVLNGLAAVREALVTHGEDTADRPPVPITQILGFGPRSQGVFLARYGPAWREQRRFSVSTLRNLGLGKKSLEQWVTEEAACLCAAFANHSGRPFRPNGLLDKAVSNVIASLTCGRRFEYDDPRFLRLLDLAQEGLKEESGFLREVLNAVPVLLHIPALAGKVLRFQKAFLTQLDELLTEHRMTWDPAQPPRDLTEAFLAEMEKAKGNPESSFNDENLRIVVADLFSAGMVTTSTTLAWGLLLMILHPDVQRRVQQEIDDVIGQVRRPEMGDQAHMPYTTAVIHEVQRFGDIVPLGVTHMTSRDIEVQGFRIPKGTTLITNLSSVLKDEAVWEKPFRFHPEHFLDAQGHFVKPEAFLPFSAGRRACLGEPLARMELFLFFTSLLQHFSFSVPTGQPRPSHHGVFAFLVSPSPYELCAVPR
T7 sequence (P10635 whole entry): as above
T6 sequence (P08684 whole entry): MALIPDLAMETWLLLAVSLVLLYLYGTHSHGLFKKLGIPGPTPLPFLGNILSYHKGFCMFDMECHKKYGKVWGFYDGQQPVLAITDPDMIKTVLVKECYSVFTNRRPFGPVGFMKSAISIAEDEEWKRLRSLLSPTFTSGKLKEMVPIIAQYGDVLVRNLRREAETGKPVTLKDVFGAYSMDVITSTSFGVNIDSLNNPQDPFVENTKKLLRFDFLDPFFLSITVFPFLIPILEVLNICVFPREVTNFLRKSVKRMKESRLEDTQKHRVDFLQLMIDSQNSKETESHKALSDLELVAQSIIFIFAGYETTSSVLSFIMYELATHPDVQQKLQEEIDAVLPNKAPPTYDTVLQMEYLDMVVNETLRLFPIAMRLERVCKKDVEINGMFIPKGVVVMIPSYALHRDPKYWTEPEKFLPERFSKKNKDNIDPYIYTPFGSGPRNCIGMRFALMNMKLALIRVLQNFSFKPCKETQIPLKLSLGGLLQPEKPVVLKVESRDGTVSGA
T3 sequence (P08684 whole entry): as above
Sequence of Cytochrome P450 2C19 (P33261 whole entry): as the sequence (P33261 whole entry) above

On to `CC(c1c(F)cc2ncc(-c3cnn(C)c3)cc2c1F)n1nnc2ncc(-c3ccncc3)nc21` (stereo unspecified), for which the “inhibition (INH)” value at Cytochrome P450 2C19, on Cytochrome P450 2C9 [6], on Cytochrome P450 3A4 [7] and at Cytochrome P450 2D6 [8] was “Active” in each case. For the same molecule, the inhibition at 10 µM at CYP2C9 [1], at CYP2C19 [9], at CYP3A4 [10], at CYP2D6 [11] and at CYP1A2 [12] was less than 50% in each case. Also, the IC50 (commonly the concentration at which inhibition is half-maximal) with NCI-H1993 was determined as 0.2 nM; in the data set on SNU-5, 1.2 nM. Besides, the microsomal CLint at 1 µM was determined as 9 µL/min/mg in data set [2], 26 µL/min/mg in data set [3] and 106 µL/min/mg in [14]. Also, the results for the remaining at 0.5 h, 1 µM in data set [4], in data set [5] and in [13] were 101%, 98% and 99%, respectively.

Turning to `CC(c1ccc2ncc(-c3cnn(C)c3)cc2c1)n1nnc2ncc(-c3cnn(C)c3)nc21` (stereo unspecified), the midpoint of inhibition in the data set on SNU-5, the IC50, lay at 0.5 nM. Besides, the values for the microsomal CLint at 1 µM in data set [2], in [3] and in [14] were 12 µL/min/mg, 22 µL/min/mg and 42 µL/min/mg, respectively. Moreover, the Drug recovery with Liver [15] stood at 123%. Further, the results for the remaining at 0.5 h, 1 µM in [5] and in [13] were 115% and 79%, respectively.

`CC(c1ccc2ncc(-c3cnn(C)c3)cc2c1)n1nnc2ncc(-c3ccc(C(N)=O)c(F)c3)nc21` (stereo unspecified): the inhibition at 20 min, 10 µM at CYP2C19 [16], on CYP2C9 [19], at CYP3A4 [20], at CYP2D6 [21] and at CYP1A2 [22] was less than 50% throughout. In addition, the TDI entry at Cytochrome P450 2C9 [17], at Cytochrome P450 3A4 [23], on Cytochrome P450 2D6 [24] and on Cytochrome P450 1A2 was “Active” in each case. The values for the IC50 in the data set on NCI-H1993 and in the data set with SNU-5 were 0.9 nM and 0.7 nM, respectively. Further, the microsomal CLint at 1 µM in [2] turned out to be 3 µL/min/mg; in [3], 10 µL/min/mg; in [14] it was 30 µL/min/mg. For the same molecule, the remaining at 0.5 h, 1 µM came to 120% in data set [4] and 98% in [13]. Moreover, the Drug recovery with Liver [18] worked out at 128%.
